In assay [1] the test system is Saccharomyces cerevisiae. Kind of assay: Inhibition of SV40 T antigen-stimulated Hsp70 ATPase in yeast assessed as ATP hydrolysis relative to control. The gist of the method:
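Yeast Ssa1p was pre-bound to ATP and run as a single-turnover assay with purified SV40 TAg (0.4 µM). Compound (300 µM) or DMSO was added at 60 s, and that time was set to zero. Runs were averaged over multiple experiments, kinetics were fitted, and the value is the fold change in TAg-stimulated ATP hydrolysis versus DMSO.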

The test system of assay [2] is Saccharomyces cerevisiae. Kind of assay: Inhibition of yeast Hsp70 ATPase assessed as ATP hydrolysis relative to control. In a few lines:
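Purified yeast Hsp70 (Ssa1p) was pre-bound to ATP and run as a single-turnover assay, so that only the hydrolysis step is measured. Compound (300 µM) or DMSO was added at 0 s, and that time was set to zero. Results from multiple experiments were averaged, kinetics were fitted, and the value is the fold change in hydrolysis versus DMSO.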

The test system of the next assay is SK-BR-3. Kind of assay: Antiproliferative activity against human SK-BR3 cells after 96 hrs by MTS assay. The following applies: SK-BR-3, 96 h. It is filed as functional. The gist of the method:
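Cells were kept in exponential growth in DMEM with 10% FBS, 1% penicillin and 1% glutamine, seeded at 4,000 per well and grown 48 h, with a time-zero plate counted. They were then exposed for 72 h to DMSO (1 v/v) or a concentration range in quadruplicate. Cell number was read by MTS/N-methylphenazine methylsulfate absorbance at 490 minus 630 nm. GI50 is relative to DMSO over the 72 h or 96 h period, and values above 50 µM are given as >50.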

A word on the GI50: it is the concentration giving 50% growth inhibition. High values mean lower sensitivity of the cells, low ones greater sensitivity of the cells. Take `CCCCCCN(C(=O)CCCCCN1C(=O)NC(c2ccc(-c3ccccc3)cc2)C(C(=O)OCc2ccccc2)=C1C)C(C(=O)NCCCC)c1ccc(O)cc1` (configuration not stated): the results for the Fold change with Saccharomyces cerevisiae [1] and with Saccharomyces cerevisiae [2] were 9.2 and 11.8, respectively. The same molecule gave a GI50 in the assay on SK-BR-3 above 50 µM.

As to `CC1=C(C(=O)OCc2ccccc2)C(c2ccc(C(F)(F)F)cc2)NC(=O)N1CCCCCC(=O)O` (configuration not stated), the Fold change in the assay with Saccharomyces cerevisiae [1] amounted to 1.1; with Saccharomyces cerevisiae [2], 1.2. In the assay with SK-BR-3, this molecule registered a GI50 above 50 µM.

For the molecule `CCCCNC(=O)C(c1ccc(OCC(=O)OC)c(C(=O)OC)c1)N(CCc1ccccn1)C(=O)CCCCCN1C(=O)NC(c2ccc(-c3ccccc3)cc2)C(C(=O)OCc2ccccc2)=C1C` (configuration not stated), the Fold change in the assay on Saccharomyces cerevisiae [1] and in the assay with Saccharomyces cerevisiae [2] was -1.1 in each case. Further, it took 7.5 µM to inhibit growth in the assay with SK-BR-3 by half (GI50).

Take `COC(=O)CCCCCN1C(=O)NC(c2ccc(-c3ccccc3)cc2)C(C(=O)OCc2ccccc2)=C1C` (configuration not stated): the Fold change with Saccharomyces cerevisiae [1] is -1.2; with Saccharomyces cerevisiae [2], 2.6. The molecule also yielded a GI50 with SK-BR-3 above 50 µM.

Take `CCCCNC(=O)C(c1ccc(OCC(=O)OC)c(C(=O)OC)c1)N(Cc1ccccc1)C(=O)CCCCCN1C(=O)NC(c2ccc(-c3ccccc3)cc2)C(C(=O)OCc2ccccc2)=C1C` (configuration not stated): the figures for the Fold change with Saccharomyces cerevisiae [1] and in the assay on Saccharomyces cerevisiae [2] were -1.9 and 1.5, respectively. For the same molecule, it took 14 µM to inhibit growth in the assay with SK-BR-3 by half (GI50).

On to `CC1=C(C(=O)OCc2ccccc2)C(C2CC2)NC(=O)N1CCCCCC(=O)O` (configuration not stated), for which the Fold change in the assay with Saccharomyces cerevisiae [1] came to 1; with Saccharomyces cerevisiae [2], 1.1. The GI50 in the assay on SK-BR-3 is above 50 µM.

For the molecule `CCCCCCN(C(=O)CCCCCN1C(=O)NC(c2ccc(-c3ccccc3)cc2)C(C(=O)OCc2ccccc2)=C1C)C(C)C(=O)NCCCC` (configuration not stated), the Fold change was 1 in the assay with Saccharomyces cerevisiae [1] and 1.6 with Saccharomyces cerevisiae [2]. Also, in the assay with SK-BR-3, the GI50 was above 50 µM.

For `CCCCCCN(C(=O)CCCCCN1C(=O)NC(c2ccc(-c3ccccc3)cc2)C(C(=O)OCc2ccccc2)=C1C)C(C(=O)NCCCC)c1cccc(C(=O)OC)c1` (configuration not stated), the Fold change is -2 with Saccharomyces cerevisiae [1] and 3.7 with Saccharomyces cerevisiae [2]. The GI50 with SK-BR-3 was above 50 µM.

Regarding `CCCCNC(=O)C(c1ccc(OCC(=O)OC)c(C(=O)OC)c1)N(CCC1=CCCCC1)C(=O)CCCCCN1C(=O)NC(c2ccc(-c3ccccc3)cc2)C(C(=O)OCc2ccccc2)=C1C` (configuration not stated), the Fold change in the assay with Saccharomyces cerevisiae [1] was -1.2; in the assay with Saccharomyces cerevisiae [2], 6.1. Moreover, the GI50 in the assay with SK-BR-3 worked out at 39 µM.

For the molecule `CCCCCCN(C(=O)CCCCCN1C(=O)NC(c2ccc(-c3ccccc3)cc2)C(C(=O)OCc2ccccc2)=C1C)C(C(=O)NCCCC)c1ccc(-c2ccccc2)cc1` (configuration not stated), the Fold change in the assay on Saccharomyces cerevisiae [1] stood at 6; in the assay with Saccharomyces cerevisiae [2], 9.9. For the same molecule, in the assay with SK-BR-3, the GI50 is above 50 µM.

Take `CC1=C(C(=O)OCc2ccccc2)C(c2ccc([N+](=O)[O-])cc2)NC(=O)N1CCCCCC(=O)O` (configuration not stated): the Fold change came out at 1.1 with Saccharomyces cerevisiae [1] and 1.2 in the assay with Saccharomyces cerevisiae [2]. The same molecule came in with a GI50 in the assay with SK-BR-3 above 50 µM.

Regarding `CCCCCCN(C(=O)CCCCCN1C(=O)NC(c2ccc([N+](=O)[O-])cc2)C(C(=O)OCc2ccccc2)=C1C)C(C(=O)NCCCC)c1ccc(OCC(=O)OC)c(C(=O)OC)c1` (configuration not stated), the Fold change in the assay on Saccharomyces cerevisiae [1] was -1.1; with Saccharomyces cerevisiae [2], 1. This molecule also had a GI50 in the assay on SK-BR-3 of 6.9 µM.

`CC(=O)O[C@H]1C(=O)[C@@]2(C)[C@H]([C@H](OC(=O)c3ccccc3)[C@]3(O)C[C@H](OC(=O)[C@H](O)[C@@H](NC(=O)c4ccccc4)c4ccccc4)C(C)=C1C3(C)C)[C@]1(OC(C)=O)CO[C@@H]1C[C@@H]2O` [PACLITAXEL] gave a GI50 in the assay on SK-BR-3 of 6.1 µM.

In the case of `CC1=C(C(=O)OCc2ccccc2)C(C2CCCCC2)NC(=O)N1CCCCCC(=O)O` (configuration not stated), the Fold change in the assay on Saccharomyces cerevisiae [1] came out at 1.5; with Saccharomyces cerevisiae [2] it was 1. For the same molecule, the GI50 in the assay on SK-BR-3 was above 50 µM.

As to `CCCCCCN(C(=O)CCCCCN1C(=O)NC(c2ccc(-c3ccccc3)cc2)C(C(=O)OCc2ccccc2)=C1C)C(C(=O)NCCCC)c1ccccn1` (configuration not stated), the Fold change in the assay on Saccharomyces cerevisiae [1] turned out to be 5.5; with Saccharomyces cerevisiae [2], 4.2. This molecule also came in with a GI50 in the assay with SK-BR-3 above 50 µM.

As to `CCCCCCN(C(=O)CCCCCN1C(=O)NC(c2ccccc2-c2ccccc2)C(C(=O)OCc2ccccc2)=C1C)C(C(=O)NCCCC)c1ccc(OCC(=O)OC)c(C(=O)OC)c1` (configuration not stated), the Fold change is -4 with Saccharomyces cerevisiae [1] and -1.1 in the assay on Saccharomyces cerevisiae [2]. Also, the concentration for 50% growth inhibition (GI50) in the assay on SK-BR-3 was 17 µM.

As to `CCCCCCN(C(=O)CCCCCN1C(=O)NC(C2CCCCC2)C(C(=O)OCc2ccccc2)=C1C)C(C(=O)NCCCC)c1ccc(OCC(=O)OC)c(C(=O)OC)c1` (configuration not stated), the values for the Fold change in the assay with Saccharomyces cerevisiae [1] and in the assay on Saccharomyces cerevisiae [2] were -2.1 and 1.2, respectively. Further, the GI50 in the assay with SK-BR-3 came out at 6.3 µM.

Turning to `CCCCNC(=O)C(c1ccc(OCC(=O)OC)c(C(=O)OC)c1)N(CCc1ccccc1)C(=O)CCCCCN1C(=O)NC(c2ccc(-c3ccccc3)cc2)C(C(=O)OCc2ccccc2)=C1C` (configuration not stated), the Fold change is 1.3 in the assay on Saccharomyces cerevisiae [1] and 12.3 in the assay on Saccharomyces cerevisiae [2]. Moreover, halving of growth with SK-BR-3 (GI50) required 32 µM.

As to `CCCCNC(=O)C(c1ccc(OCC(=O)OC)c(C(=O)OC)c1)N(CCc1c[nH]c2ccccc12)C(=O)CCCCCN1C(=O)NC(c2ccc(-c3ccccc3)cc2)C(C(=O)OCc2ccccc2)=C1C` (configuration not stated), the Fold change is -1.3 with Saccharomyces cerevisiae [1] and 10.3 in the assay on Saccharomyces cerevisiae [2]. In the assay with SK-BR-3, this molecule returned a GI50 above 50 µM.

In the case of `CC1=C(C(=O)OCc2ccccc2)C(c2ccc3ccccc3c2)NC(=O)N1CCCCCC(=O)O` (configuration not stated), the Fold change in the assay with Saccharomyces cerevisiae [1] is -1.4; with Saccharomyces cerevisiae [2], -1.1. In addition, the GI50 in the assay on SK-BR-3 is above 50 µM.

As for `CCCCCCN(C(=O)CCCCCN1C(=O)NC(c2ccc(Cl)cc2)C(C(=O)OCc2ccccc2)=C1C)C(C(=O)NCCCC)c1ccc(OCC(=O)OC)c(C(=O)OC)c1` (configuration not stated), the Fold change is -5.1 in the assay on Saccharomyces cerevisiae [1] and 1.3 in the assay on Saccharomyces cerevisiae [2]. In addition, the GI50 with SK-BR-3 amounted to 16 µM.

For the molecule `CCCCCCN(C(=O)CCCCCN1C(=O)NC(c2ccc(-c3ccccc3)cc2)C(C(=O)OCc2ccccc2)=C1C)C(C(=O)NCCCC)C1CCCCC1` (configuration not stated), the Fold change in the assay with Saccharomyces cerevisiae [1] is 1.1; in the assay with Saccharomyces cerevisiae [2], 3.2. This molecule returned a 50% growth inhibitory concentration (GI50) in the assay on SK-BR-3 above 50 µM.

For `CCCCCCN(C(=O)CCCCCN1C(=O)NC(c2ccc(-c3ccccc3)cc2)C(C(=O)OCc2ccccc2)=C1C)C(C(=O)NCCCC)c1ccc(OCC(=O)O)c(C(=O)O)c1` (configuration not stated), the Fold change in the assay on Saccharomyces cerevisiae [1] is -2.2; in the assay on Saccharomyces cerevisiae [2], 1.1. In the assay on SK-BR-3, the GI50 was above 50 µM.

Consider `CCCCCCN(C(=O)CCCCCN1C(=O)NC(c2cccc([N+](=O)[O-])c2)C(C(=O)OCc2ccccc2)=C1C)C(C(=O)NCCCC)c1ccc(OCC(=O)OC)c(C(=O)OC)c1` (configuration not stated), for which the Fold change was -1.5 in the assay with Saccharomyces cerevisiae [1] and 1.1 with Saccharomyces cerevisiae [2]. Besides, the GI50 in the assay on SK-BR-3 was 6 µM.

Take `CC1=C(C(=O)OCc2ccccc2)C(c2cccc([N+](=O)[O-])c2)NC(=O)N1CCCCCC(=O)O` (configuration not stated): the Fold change in the assay with Saccharomyces cerevisiae [1] was 1.1; in the assay on Saccharomyces cerevisiae [2] it was -1.1. In addition, the GI50 in the assay on SK-BR-3 is above 50 µM.

Regarding `CCCCNC(=O)C(c1ccc(OCC(=O)OC)c(C(=O)OC)c1)N(Cc1ccccn1)C(=O)CCCCCN1C(=O)NC(c2ccc(-c3ccccc3)cc2)C(C(=O)OCc2ccccc2)=C1C` (configuration not stated), the Fold change in the assay on Saccharomyces cerevisiae [1] was -1.1; with Saccharomyces cerevisiae [2], 1. This molecule also had a GI50 in the assay on SK-BR-3 of 7.1 µM.

For `COC(=O)CCCCCN1C(=O)NC(c2ccccc2)C(C(=O)OCc2ccccc2)=C1C` (configuration not stated), the Fold change is -1.7 in the assay on Saccharomyces cerevisiae [1] and 2.3 in the assay on Saccharomyces cerevisiae [2]. The GI50 with SK-BR-3 was above 50 µM.

Take `COC(=O)CCCCCN1C(=O)NC(C2CC2)C(C(=O)OCc2ccccc2)=C1C` (configuration not stated): the Fold change worked out at 1 in the assay with Saccharomyces cerevisiae [1] and 1.9 in the assay on Saccharomyces cerevisiae [2]. In the assay on SK-BR-3, this molecule returned a GI50 above 50 µM.

These data come from ChEMBL document CHEMBL1143913, “Pyrimidinone-peptoid hybrid molecules with distinct effects on molecular chaperone function and cell proliferation” (Bioorg Med Chem, 2008).
